# Compounds with a hit are over-represented: about 2.7% of the library has one in this group of screens.
# MC4R barr agon = activates human MC4R beta-arrestin recruitment; P32245; U2OS MC4R beta-arrestin complementation, luminescence; percent of melanotan II response, DMSO zero; activation, % at 8.9 µM; hit rate 0.98% among 360,000;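 active means activation above a per-plate cutoff, the mean activation of sample wells on that plate plus 3 SD, cut at about 8% in these data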
# Target sequence (P32245 whole entry, looked up): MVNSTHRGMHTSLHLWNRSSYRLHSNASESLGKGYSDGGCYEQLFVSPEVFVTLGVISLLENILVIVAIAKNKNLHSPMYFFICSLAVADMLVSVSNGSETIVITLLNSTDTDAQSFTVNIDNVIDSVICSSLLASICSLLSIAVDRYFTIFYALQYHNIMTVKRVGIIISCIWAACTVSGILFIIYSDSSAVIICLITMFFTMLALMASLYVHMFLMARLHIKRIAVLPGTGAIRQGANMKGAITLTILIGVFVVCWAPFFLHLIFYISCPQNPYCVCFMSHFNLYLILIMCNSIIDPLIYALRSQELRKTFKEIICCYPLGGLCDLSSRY
# NR1D1 modulator = Rev-erb alpha (human) modulation; Rev-erbα–FITC-DNA binding, fluorescence polarization, 90 min; AID 1259318; P20393; activity, % at 10 µM; hit rate 0.79% among 370,000;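 active means activity above about 14%, limit read from the data; passing the limit was not always enough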
# MC4R antag cAMP = human MC4R antagonism in cAMP assay. inhibition, % at 6.5 µM. P32245. MC4R-expressing cells, MTII-stimulated cAMP, LANCE TR-FRET. hit rate 0.48% among 360,000;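 active means inhibition above its plate's cutoff, the mean of tested wells on that plate plus 3 SD, cut at about 29% in these data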
#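 Assay system: U2OS-MC4R stable cell line; Also added: Melanotan II; Technique: Eu-cAMP/anti-cAMP TR-FRET, emission 671 nm; Times: 30-min compound, 1-h challenge, 1-h detection, room temperature.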
# NR2E3 ag-1 = NR2E3 (human) agonism; Q9Y5X4; GST-NR2E3/biotin-RetCOR TR-FRET, 1536-well; inhibition of corepressor binding, % at 4.78 µM; hit rate 0.12% among 320,000; AID 2300;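 active means percent inhibition above the cutoff of mean plus 3 SD of all tested compounds, set per screening campaign, cut at about 20% in these data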
#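 System: GST-tagged NR2E3 plus biotinylated RetCOR corepressor; Amount: 1.35 nM GST-tagged NR2E3 final; Dosing: single nominal compound dose of 4.8 µM; Schedule: 5 h incubation at 4 °C; Technique: TR-FRET with europium anti-GST and streptavidin-D2, 340 nm excitation; Controls: biotin wells as high control, 0.6% DMSO wells as low control.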
# PG9 Ab binder = PG9 antibody binding by small molecule. hit rate 0.43% among 360,000. AID 624416. TR-FRET gp120-PG9 antibody binding. inhibition, % at 6.7 µM; in the data active means inhibition above about 8.5%
# NR2E3 ag-2 = activates human NR2E3 receptor; AID 602229; hit rate 0.35% among 360,000; CHO-S Gal4-NCOR/VP16-NR2E3 two-hybrid, luciferase; inhibition of corepressor binding, % at 3.98 µM; Q9Y5X4;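 active means inhibition above the mean of all tested compounds plus 3 SD, cut at about 70% in these data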;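 further: higher means lower luciferase signal from less NR2E3 corepressor binding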
# PG9 bind confirm = PG9 antibody binding, confirmed. shares compounds with PG9 Ab binder. TR-FRET PG9 antibody binding, biochemical. hit rate 90% among 1,500. inhibition, % at 6.7 µM; in the data active means inhibition above about 9%
# PGV04 counter = binds control antibody PGV04 in PG9 binder counter-screen | shares compounds with PG9 Ab binder | TR-FRET PGV04 antibody-gp120 binding, biochemical | inhibition, % at 6.7 µM | hit rate 95% among 1,500 | AID 651604; in the data active means inhibition above about 9.5%
# PG9 bind DR = PG9 antibody binding, dose response. shares compounds with PG9 Ab binder. TR-FRET PG9 antibody-gp120 binding inhibition. IC50, µM. 95 tested, under 10 active; in the data active means IC50 below about 10 µM
# PGV04 binding DR = PGV04 binding, dose response counter-screen. shares compounds with PG9 Ab binder. TR-FRET binding to control antibody PGV04. IC50, µM. hit rate 20% among 95. AID 651937
# PG126 binding DR = binds control antibody PG126 in PG9 counter-screen; shares compounds with PG9 Ab binder; TR-FRET binding to antibody PG126, counterscreen; IC50, µM; hit rate 20% among 95; AID 651939
# Numbers stand for hits; i = inactive; nt = not tested or not shown. Unless noted, no stated cut-off is given here; in the data, active means IC50 below about 9 µM; inactive means the rest.
SMILES,MC4R barr agon,NR1D1 modulator,MC4R antag cAMP,NR2E3 ag-1,PG9 Ab binder,NR2E3 ag-2,PG9 bind confirm,PGV04 counter,others
COc1ccc(Cl)cc1NC(=O)CN(C)C(=O)c1ccc(N2CCCCC2)c([N+](=O)[O-])c1,i,i,i,i,i,i,nt,nt,
COc1ccc(C(=O)COC(=O)c2sc(C)nc2C)cc1OC,i,i,i,i,i,i,nt,nt,
OCC1(CCCc2ccccc2)CCN(C2CCSCC2)CC1,i,i,i,i,i,i,nt,nt,
COc1ccc2c(c1)c1nc3n(c(=O)c1n2CC(=O)Nc1ccccc1)CCCS3,i,i,i,i,13,i,26,36,
CN(C)c1ccc(Nc2ccc([N+](=O)[O-])cn2)cc1,i,i,i,i,i,i,nt,nt,
O=C(Nc1cc(Br)ccc1O)c1cc(-c2ccc3c(c2)OCO3)on1,i,i,i,i,i,i,nt,nt,
O=C(NC1CCCC1)C1C2C=CC3(CN(Cc4cccs4)C(=O)C13)O2 (centres undefined),i,i,i,i,29,i,i,i,
Cc1sc2nc(SCC(=O)NCc3ccco3)[nH]c(=O)c2c1C,i,i,i,i,28,i,29,42,
CCCCOc1ccc(NC(=O)CN2CCN(CC)CC2)cc1,i,i,i,nt,i,i,nt,nt,
Cc1ccc(C)c(N(CC(=O)NC2CCCC2)C(=O)c2cc3cc4cccc(C)c4nc3s2)c1,i,i,i,i,i,i,nt,nt,
O=C(Nc1ccc(F)cc1)c1ccc(COc2ccccc2)cc1,i,i,i,i,9.6,i,46,56,
CCOC(=O)CNC(=S)N(CCCN1CCN(C)CC1)Cc1cccs1,i,i,i,i,13,i,i,9.8,
CCOc1ccc(Nc2nc3ccccc3c(=O)s2)cc1,i,i,i,i,17,i,18,20,
CCCn1c(=O)[nH]c(=O)c2c1nc(-c1ccc(C#N)cc1)n2CCOC,i,i,i,i,i,i,nt,nt,
CSc1cccc(NC(=O)CCCn2c(=O)c3cccn3c3cccnc32)c1,i,i,i,i,12,i,14,20,
COc1cc(SC)ccc1C(=O)Nc1ccc(C)cc1,i,i,i,i,i,i,nt,nt,
CC1CCN(C(=O)c2ncn3c2c(=O)[nH]c2ccc(Br)cc23)CC1,i,i,i,nt,9.1,i,14,18,
Cc1nn(CC(=O)Nc2ccc(Cl)cc2Cl)c(=O)c2ccccc12,i,i,i,i,9.1,i,25,40,
CCOC(=O)c1sc2nc(C)n(N)c(=O)c2c1C,i,i,i,i,i,i,nt,nt,
CCc1cc(=O)oc2c(C)c(OS(C)(=O)=O)ccc12,i,i,i,i,i,i,nt,nt,
COc1ccccc1NC(=O)N1CCCC1,i,i,i,i,i,i,nt,nt,
CC(O)(c1cccnc1)c1nc(-c2cccc(F)c2)cs1 (centres undefined),i,i,i,nt,i,i,nt,nt,
COc1cc(CC(=O)OCC(=O)N2CCCCC2)cc(OC)c1OC,i,i,i,i,i,i,nt,nt,
O=C(NCC(c1ccc(F)cc1)N1CCOCC1)c1ccc(OCc2ccccc2)cc1 (centres undefined),i,i,i,nt,17,i,17,22,
